Drawing on ChEMBL document CHEMBL1123833, “Novel inhibitors of rat lens aldose reductase: N-[[(substituted amino)phenyl]sulfonyl]glycines” (J Med Chem, 1987), this text covers IC50 and inhibition for 17 compounds.

Assay [1] concerns the target Aldo-keto reductase family 1 member B1 (Rattus norvegicus, UniProt P07943). Nature of the assay: Inhibition of rat aldose reductase enzyme. A digest of the protocol:
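Rat lens supernatant (homogenized in water, spun at 0–5 °C, diluted to a control rate of 0.010 ± 0.002 A/min). Assayed in 0.1 M phosphate pH 6.2, 0.104 mM NADPH, 10 mM DL-glyceraldehyde, following A340 decrease for 3.0 min. Four inhibitor concentrations, three determinations each. IC50 from least-squares fit of the log dose-response curve.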

In assay [2] the target is Aldo-keto reductase family 1 member B1 (Rattus norvegicus) (UniProt P07943). The assay can be described thus: Inhibition of rat aldose reductase activity at 100 uM. In outline:
(§1)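 Crude rat lens enzyme: 50 lenses homogenized in distilled water and spun at 10000 rpm for 10 min at 0–5 °C. Supernatant diluted so the control rate was 0.010 ± 0.002 A/min. Reaction in 0.1 M phosphate pH 6.2 with 0.104 mM NADPH, started with 10 mM DL-glyceraldehyde. NADPH loss read at 340 nm for 3.0 min against a glyceraldehyde-free blank. Inhibitor tested at 100 μM; % inhibition vs substrate-only control, reported with SEM.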

The target is the same in assay [3]. Nature of the assay: Compound was tested for percent inhibition of aldose reductase inhibitory activity using rat lens assay at concentration of 100 uM. A digest of the protocol: as §1

In turn, `O=C(O)CNS(=O)(=O)c1ccc(NC(=O)CCc2ccccc2)cc1` came in with an IC50 in assay [1] of 11.5 µM. The compound also had an inhibition in assay [2] of 86%.
For `O=C(O)CNS(=O)(=O)c1ccc(NC(=O)COCc2ccccc2)cc1` the same measures were 3.5 µM and 79%.
For `O=C(O)CNS(=O)(=O)c1cccc(NC(=O)c2ccccc2)c1` the same measures were 7.12 µM and 79%.
The matching figures for `Nc1ccc(S(=O)(=O)NCC(=O)O)cc1`: 16 µM and 76%.
For `CN(C)c1ccc(S(=O)(=O)NCC(=O)O)cc1`, in assay [1], inhibition was half-maximal at 10.9 µM (IC50). The compound further had an inhibition in assay [2] of 80%.
Consider `O=C(O)CNS(=O)(=O)c1ccc(NC(=O)OCc2ccccc2)cc1`, for which inhibition in assay [1] was half-maximal at 6.03 µM (IC50). The inhibition in assay [2] is 82%.
The matching figures for `CC(=O)Nc1ccc(S(=O)(=O)NCC(=O)O)cc1`: 4.22 µM and 88%.
For `Nc1cccc(S(=O)(=O)NCC(=O)O)c1` the same measures were 29 µM and 73%.
For the compound `O=C(O)CNS(=O)(=O)c1ccc(NCc2ccccc2)cc1`, it took 7.04 µM to reach half-maximal inhibition in assay [1] (IC50). This compound showed an inhibition in assay [2] of 71%.
In turn, `O=C(O)CNS(=O)(=O)c1ccc(NC(=O)c2ccccc2)cc1` came in with an IC50 in assay [1] of 0.41 µM. Moreover, in assay [2], the inhibition is 81%.
In turn, `O=C(O)CNS(=O)(=O)c1ccc(N/C(S)=N/c2ccccc2)cc1` returned an IC50 in assay [1] of 8.42 µM. Moreover, in assay [2], the inhibition amounted to 65%.
`O=C(O)CNS(=O)(=O)c1ccc(NC(=O)Cc2ccccc2)cc1` yielded an IC50 in assay [1] of 2.17 µM. In addition, the inhibition in assay [3] worked out at 100%.
In assay [1], `O=C(O)CNS(=O)(=O)c1ccc(NC(=O)/C=C/c2ccccc2)cc1` returned an IC50 of 0.69 µM. For the same compound, the inhibition in assay [2] came out at 72%.
Compound `O=C(O)CNS(=O)(=O)c1ccc(NC(=O)Nc2ccccc2)cc1` registered an IC50 in assay [1] of 2.75 µM. The same compound yielded an inhibition in assay [2] of 83%.
As for `O=C(O)CNS(=O)(=O)c1ccc(NC(=O)COc2ccccc2)cc1`, in assay [1], the IC50 is 2.64 µM. For the same compound, the inhibition in assay [2] came to 87%.
For `O=C(O)CNS(=O)(=O)c1ccccc1NC(=O)c1ccccc1` the same measures were 78 µM and 52%.
The matching figures for `Nc1ccccc1S(=O)(=O)NCC(=O)O`: 38 µM and 74%.

As a reminder, the IC50 is the concentration that inhibits the measured activity by half. A high value points to a need for much substance. By inhibition is commonly meant how much of the control response was suppressed. A higher inhibition goes with a strong effect.
